Test results: paper PMC9226493 (Nucleic Acids Research, 2022)

How the values were obtained:
[1] = system: UPEC 536; assay: Minimal inhibitory concentration; type: cell-based, Escherichia coli; settings: (KFF)3K-conjugated 10mer PNAs at concentrations ≤10 μM, 24 h
[2] = system: UPEC 536; assay: Killing time kinetics; type: cell-based, Escherichia coli; settings: 1.25 μM, UPEC 536 10^5 cfu/ml, within 24 h
[3] = system: acpP^91::gfp RNA; assay: In vitro translation of acpP::gfp RNA, western blot of AcpP1-17-GFP; type: biochemical, Escherichia coli; settings: 10-molar excess of PPNA over template RNA; performed two times; listed as (KFF)3K-acpP
Procedure, shortened: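 Target-gene fragment fused to gfp by overlap PCR, then T7 in vitro transcribed (3 h 45 min, 37°C; then DNase) and checked on 6% PAA/7 M urea gels. Heat-denatured RNA (1 pmol, 100 nM final) was pre-incubated with test compound at 37°C for 5 min. It was then translated in PURExpress for 2 h at 37°C. Water served as control. Analysis: 12% SDS-PAGE, anti-GFP western, Ponceau loading check, ImageJ signal relative to control.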

Row | Sequence | growth inhibition of UPEC 536 [1] | further results
1 | KFFKFFKFFK [nusG 10mer PPNA] | did not trigger complete growth inhibition | 
2 | KFFKFFKFFK [scrambled 10mer PPNA] |  | abundance of living bacterial cells compared to the water control [2]: did not affect the abundance of living bacterial cells
3 | KFFKFFKFFK [acpP 10mer PPNA] |  | effect on in vitro synthesis of AcpP1-17-GFP [3]: substantially inhibited
4 | KFFKFFKFFK [csrA 10mer PPNA] | did not trigger complete growth inhibition | 
5 | KFFKFFKFFK [yidC 10mer PPNA] | did not trigger complete growth inhibition | 
